Hits are enriched below; roughly 2.7% of the tested compounds scored in any of these assays.
SIAE primary: human SIAE inhibition, primary screen; Q9HAT2; SIAE FP-Rh probe binding, fluorescence polarization; inhibition, % at 9.66 µM; 0.69% of 370,000 active; AID 1053197;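 active means inhibition above a cutoff: mean of compounds within the control limits plus 3 SD of those, cut at about 17% in these data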;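 further: 0% = plate median of compound wells and 100% = probe without SIAE protein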
PRMT1 FP inh: inhibitors of human PRMT1; Q99873; recombinant PRMT1, activity-based probe fluorescence polarization; inhibition, % at 2.79 µM; 1.3% of 370,000 active; AID 652257;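 active means inhibition above about 21% made by adding two undisclosed values, limit read from the data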
PAD4 FP inh: blocks human protein arginine deiminase 4; Q9UM07; recombinant PAD4, RCA probe fluorescence polarization; inhibition, % at 6.36 µM; 0.41% of 330,000 active; AID 485272;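 active means percent inhibition above a cutoff equal to the mean of all tested compounds plus 3 SD, cut at about 15% in these data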;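 further: 0% = PAD4 with RCA probe and DMSO and 100% = probe without PAD4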
GSTO1 inh: GSTO1 inhibition, counter-screen for RBBP9 inhibitors; 1.1% of 300,000 active; recombinant GSTO1, activity-based probe fluorescence polarization; inhibition, % at 5.96 µM; P78417;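 active means inhibition above the campaign mean inhibition plus 3 SD, cut at about 35% in these data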;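 further: 0% = GSTO1-1 with DMSO and 100% = wells lacking GSTO1-1 enzyme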
Target sequence (P78417 whole entry, looked up): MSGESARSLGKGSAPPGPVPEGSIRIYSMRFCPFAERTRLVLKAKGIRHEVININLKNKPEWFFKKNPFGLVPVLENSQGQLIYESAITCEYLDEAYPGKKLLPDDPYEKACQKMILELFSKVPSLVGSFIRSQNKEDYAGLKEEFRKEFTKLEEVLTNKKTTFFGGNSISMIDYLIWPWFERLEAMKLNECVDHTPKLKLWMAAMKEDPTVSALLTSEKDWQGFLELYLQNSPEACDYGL
RBBP9 inh: blocks human serine hydrolase RBBP9 | recombinant RBBP9, FP-Rh probe fluorescence polarization | O75884 | inhibition, % at 7.94 µM | 0.2% of 220,000 active | AID 1515;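 active means inhibition above the campaign mean of all tested compounds plus 3 SD, cut at about 14% in these data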;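 further: plate controls were DMSO wells with RBBP9 for no effect and wells lacking RBBP9 protein for full effect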
Target sequence (O75884 whole entry, looked up): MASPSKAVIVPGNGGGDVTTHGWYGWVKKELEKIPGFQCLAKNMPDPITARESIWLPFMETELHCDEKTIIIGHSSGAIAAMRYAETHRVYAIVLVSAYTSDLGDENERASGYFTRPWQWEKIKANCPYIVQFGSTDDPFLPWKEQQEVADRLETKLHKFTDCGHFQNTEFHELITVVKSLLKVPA
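System: RBBP9 protein / Buffer or medium: Tris/NaCl buffer pH 8.0 with 0.1% Pluronic / Probe or stimulus: Serine-hydrolase probe FP-Rh, 375 nM pre-mixing / Dosing: 7.94 µM single dose, 0.794% DMSO / Times: enzyme-compound preincubation 30 min, then probe labeling 45 min, 25 °C / Technique: fluorescence polarization (mP), excitation 525 nm, emission 598 nm / Replication: singlicate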
PRMT1 confirm: confirmation of human PRMT1 inhibitors. AID 687036. recombinant His-PRMT1, activity-based probe fluorescence polarization. inhibition, % at 2.79 µM. shares compounds with PRMT1 FP inh. 42% of 3,300 active;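 active means mean inhibition across replicates above the hit cutoff derived for the earlier primary screen, cut at about 22% in these data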
Active calls of the source: *.

Screening CCO[C@H]1OC(C(N)=O)=C[C@@H](c2ccccc2)[C@@H]1CCCO returned SIAE primary 2, PRMT1 FP inh 73*, PAD4 FP inh 1, GSTO1 inh -5, RBBP9 inh 0 and PRMT1 confirm -5.
For c1ccc(-c2csc3nnc(SCc4ccc5c(c4)OCO5)n23)cc1 the results were SIAE primary 5, PRMT1 FP inh -8, PAD4 FP inh 3, GSTO1 inh 0 and RBBP9 inh -5.
Screening COc1cc(/C=C/C(=O)OCC(=O)N2CCC(C)CC2)ccc1O returned SIAE primary 8, PRMT1 FP inh -3, PAD4 FP inh 4 and GSTO1 inh 11.
Screening O=C(O)CCc1ccc(-c2ccc(Br)cc2)o1 returned SIAE primary 4, PRMT1 FP inh 62*, PAD4 FP inh -2, GSTO1 inh 17, RBBP9 inh -16 and PRMT1 confirm 62*.
`O=C(/C=C/c1ccco1)Nc1nc(-c2ccccc2)cs1` gave SIAE primary -2, PRMT1 FP inh 0, PAD4 FP inh -3, GSTO1 inh -7 and RBBP9 inh -7.
Screening Cc1ccccc1NS(=O)(=O)c1nnc(NC(=O)c2ccccc2F)s1 returned SIAE primary 0, PRMT1 FP inh 0, PAD4 FP inh 0 and GSTO1 inh -21.
Screening CC(=O)NC1C(=O)N=C(SCC(=O)NC(C)c2ccccc2)NC1=O (stereo not drawn) returned SIAE primary 3, PRMT1 FP inh 31*, PAD4 FP inh 3, GSTO1 inh 8, RBBP9 inh -3 and PRMT1 confirm 15.
Screening CCC(/C=C1\Sc2ccc(OC)cc2N1CCO)=C\c1sc2ccc(OC)cc2[n+]1CCO returned SIAE primary -14, PRMT1 FP inh 70*, PAD4 FP inh -137, GSTO1 inh -168, RBBP9 inh -82 and PRMT1 confirm 7.
Screening O=C(NCn1cnccc1=O)c1ccccc1 returned SIAE primary -4, PRMT1 FP inh 1, PAD4 FP inh 4, GSTO1 inh -4 and RBBP9 inh -5.
For NC(=O)CSc1nc2scc(-c3ccco3)c2c(=O)n1-c1ccccc1 the results were SIAE primary 7, PRMT1 FP inh 76*, PAD4 FP inh -8, GSTO1 inh 5, RBBP9 inh -12 and PRMT1 confirm 9.
Screening CCC(C)N=C1SCC(C)(/C=N/O)S1 (stereo not drawn) returned SIAE primary -1, PRMT1 FP inh 3, PAD4 FP inh -1, GSTO1 inh 15 and RBBP9 inh -6.
For COc1ccc(C2SCCN2C(=S)Nc2ccc(F)cc2)cc1 (stereo not drawn) the results were SIAE primary 2, PRMT1 FP inh 58*, PAD4 FP inh -7, GSTO1 inh 0, RBBP9 inh -1 and PRMT1 confirm 2.
O=C(CSc1ccc(-c2ccccn2)nn1)Nc1ccc(F)cc1F was read as SIAE primary -2, PRMT1 FP inh 0, PAD4 FP inh 0 and GSTO1 inh -2.
For NC(=O)/C=C\C(=O)Nc1cccc(C(F)(F)F)c1 the results were SIAE primary -5, PRMT1 FP inh 51*, PAD4 FP inh 6, GSTO1 inh -6, RBBP9 inh -8 and PRMT1 confirm 25*.
Screening Cc1ccc2nc(N(CCN(C)C)C(=O)C3CCN(S(=O)(=O)c4cccs4)CC3)sc2c1 returned SIAE primary 1 and PRMT1 FP inh -4.
NC(=O)C1CCN(c2nc(-c3ccc(N)cc3)cs2)CC1 was read as SIAE primary -5 and PRMT1 FP inh -2.
`CCOc1ccc2[nH]c(=O)c(CN(Cc3ccco3)C(=O)c3cccc(F)c3)cc2c1` gave PAD4 FP inh -2, GSTO1 inh 6 and RBBP9 inh -3.
COC(=O)C1=C(C)OC(N)=C(C#N)C1c1ccccc1 (stereo not drawn) was read as SIAE primary 4, PRMT1 FP inh 1, PAD4 FP inh 0, GSTO1 inh -4 and RBBP9 inh 4.
`Cc1cccc(Oc2ccccc2NC(=O)c2cnccn2)c1` gave SIAE primary 0, PRMT1 FP inh -4, PAD4 FP inh 1, GSTO1 inh 4 and RBBP9 inh 9.
For COc1cccc(N2CCN(S(=O)(=O)c3cc4c(cc3C)N(C)CCO4)CC2)c1 the results were SIAE primary 13, PRMT1 FP inh 0, PAD4 FP inh -1 and GSTO1 inh -5.
COc1ccccc1/C=C1\SC(=O)N(CC(=O)NCCCn2ccnc2)C1=O was read as SIAE primary -3, PRMT1 FP inh 3, PAD4 FP inh 0 and GSTO1 inh 8.
Screening O=[N+]([O-])c1ccc(O)c(N=Cc2sc3ccccc3c2O)c1 returned SIAE primary -16, PRMT1 FP inh 66*, PAD4 FP inh -11, GSTO1 inh -2, RBBP9 inh -1 and PRMT1 confirm 45*.
Screening O=C(NCc1ccc(F)c(F)c1)c1ccc(-c2ccc(F)c(F)c2)c2ccoc12 returned SIAE primary -9 and PRMT1 FP inh 1.
For COC(=O)c1cc(Cl)c(NC(=O)/C=C/c2ccc(OC)cc2)cc1OC the results were SIAE primary 5, PRMT1 FP inh 6, PAD4 FP inh 5, GSTO1 inh -1 and RBBP9 inh -6.
For O=C(NC1CCCCC1)NC1CCN(C(=S)NCc2ccco2)CC1 the results were SIAE primary -3, PRMT1 FP inh 0, PAD4 FP inh -1, GSTO1 inh -3 and RBBP9 inh -6.
O=C(CSCc1ccco1)c1cccs1 was read as SIAE primary 0, PRMT1 FP inh 25*, PAD4 FP inh 1, GSTO1 inh 5, RBBP9 inh -7 and PRMT1 confirm 70*.
`Cc1ccc(C(=O)Nc2sc(C)c(C)c2C(=O)c2ccccc2)cc1` gave SIAE primary -5, PRMT1 FP inh 51*, PAD4 FP inh 3, GSTO1 inh 6, RBBP9 inh -3 and PRMT1 confirm 3.
For Cc1cc(C)c2c(=O)n(CC(=O)NC3CCCC3)sc2n1 the results were SIAE primary 12, PRMT1 FP inh 83*, PAD4 FP inh 4, GSTO1 inh 0, RBBP9 inh -20 and PRMT1 confirm 89*.
For O=C(O)c1ccc(N/N=C/C2=C(N3CCOCC3)C(=C\c3ccccc3)/CC2)cc1 the results were SIAE primary 17, PRMT1 FP inh 33*, PAD4 FP inh 4, GSTO1 inh 27, RBBP9 inh -2 and PRMT1 confirm 16.
Screening Cc1ccc(CNC(=O)c2coc(=O)c3ccccc23)o1 returned SIAE primary 0, PRMT1 FP inh 32*, PAD4 FP inh -11, GSTO1 inh 3, RBBP9 inh 8 and PRMT1 confirm 10.
For COc1ccc(CN(C)C(=O)CCl)cc1 the results were SIAE primary 0, PRMT1 FP inh 2 and RBBP9 inh -5.
Screening COc1ccc(N2C(=O)c3ccccc3C2O)cc1 (stereo not drawn) returned SIAE primary 0, PRMT1 FP inh 5, PAD4 FP inh 1 and GSTO1 inh 4.
For Cc1cccc(NC(=O)c2c(-c3ccccc3)noc2C)n1 the results were SIAE primary 3, PRMT1 FP inh 4, PAD4 FP inh 4, GSTO1 inh -1 and RBBP9 inh -13.

Source: PubChem BioAssay
